Results on five compounds are retold here after PMC3401279 (ACS Chemical Biology, 2012).

Entries after “also recorded” stand apart in the source; their conditions may differ.

The subject of experiment [1] is rodents. The note with it: carnivore odor; cited from earlier work.
Experiment [2] concerns TAAR4. The note with it: cited from earlier work.
Experiment [3] deals with TAAR5. The conditions noted are these: cited from earlier work.
Experiment [4] has as its target T1, mTAAR7e (Mus musculus, UniProt Q5QD09).
T1 sequence (Q5QD09 1-358): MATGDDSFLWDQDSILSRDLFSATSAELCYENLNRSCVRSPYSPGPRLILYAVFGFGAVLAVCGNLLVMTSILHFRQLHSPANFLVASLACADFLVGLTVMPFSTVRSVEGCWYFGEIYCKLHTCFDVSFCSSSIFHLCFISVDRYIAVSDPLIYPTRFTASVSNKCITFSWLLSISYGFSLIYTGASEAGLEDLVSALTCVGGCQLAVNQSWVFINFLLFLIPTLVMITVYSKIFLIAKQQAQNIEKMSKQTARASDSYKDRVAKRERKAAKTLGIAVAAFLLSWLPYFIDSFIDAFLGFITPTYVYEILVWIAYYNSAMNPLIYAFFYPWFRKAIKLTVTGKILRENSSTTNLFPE
As to the kind of experiment: cAMP-dependent CRE-SEAP reporter gene assay in transfected HEK293 cells, mTAAR7e. The conditions noted are these: ligand 10 μM. The class given is cell-based. The essentials:
(§1)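 HEK293 cells were co-transfected with a TAAR plasmid and a cAMP-dependent secreted alkaline phosphatase reporter (CRE-SEAP). Receptors were expressed both unmodified and as fusions with an N-terminal bovine rhodopsin sequence (Rho tag) that aids surface expression. Transfected cells were incubated with test compound at 10 μM. Secreted phosphatase activity was quantified with a fluorescent substrate as the activation read-out. Triplicates ± s.d.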
In general terms: Reporter assays use an easily measured gene product as a stand-in for the process of interest.

Experiment [5] concerns mTAAR7e-YC (mTAAR7e S132Y, S133C). As to the kind of experiment: cellular reporter gene assay, mutant mTAAR7e-YC. Type of experiment: cell-based, mouse. The note with it: mutant versus mTAAR7e; for decreased affinity of mTAAR7e-YC: decrease.
For experiment [6], the target named is T2, rTAAR7h (Rattus norvegicus, UniProt Q923Y4).
T2 sequence (Q923Y4 1-358): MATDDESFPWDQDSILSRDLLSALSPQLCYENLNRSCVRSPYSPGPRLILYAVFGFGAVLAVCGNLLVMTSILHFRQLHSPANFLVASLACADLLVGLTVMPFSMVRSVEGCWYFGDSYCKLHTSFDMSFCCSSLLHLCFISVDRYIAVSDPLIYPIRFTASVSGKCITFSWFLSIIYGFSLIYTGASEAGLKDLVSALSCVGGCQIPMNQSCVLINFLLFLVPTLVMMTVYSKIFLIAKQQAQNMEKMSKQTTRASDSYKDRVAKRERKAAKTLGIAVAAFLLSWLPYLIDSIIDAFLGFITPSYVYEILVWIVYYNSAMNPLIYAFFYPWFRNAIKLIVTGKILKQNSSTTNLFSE
As to the kind of experiment: cAMP-dependent CRE-SEAP reporter gene assay in transfected HEK293 cells, rTAAR7h. The class given is cell-based. The note with it: ligand 10 μM. The essentials:
as §1

The test system of experiment [7] is mTAAR7f-SS (mTAAR7f Y132S, C133S). The experiment is described as follows: cellular reporter gene assay, mutant mTAAR7f-SS. The class given is cell-based, mouse. The note with it: mutant versus mTAAR7f, increase.
In experiment [8] the target is T3, mTAAR7b (Mus musculus, UniProt Q5QD11).
T3 sequence (Q5QD11 1-358): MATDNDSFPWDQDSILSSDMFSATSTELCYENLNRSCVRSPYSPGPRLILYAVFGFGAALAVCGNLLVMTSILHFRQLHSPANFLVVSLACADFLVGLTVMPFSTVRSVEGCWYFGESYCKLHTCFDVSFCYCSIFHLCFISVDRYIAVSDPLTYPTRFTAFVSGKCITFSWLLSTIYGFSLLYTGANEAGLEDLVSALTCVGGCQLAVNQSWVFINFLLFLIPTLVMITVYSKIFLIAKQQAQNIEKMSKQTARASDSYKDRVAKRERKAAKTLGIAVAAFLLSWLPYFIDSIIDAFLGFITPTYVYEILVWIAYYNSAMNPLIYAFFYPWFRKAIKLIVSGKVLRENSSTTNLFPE
The experiment is described as follows: cAMP-dependent CRE-SEAP reporter gene assay in transfected HEK293 cells, mTAAR7b. The class given is cell-based. The conditions noted are these: ligand 10 μM. The essentials:
as §1

The target of experiment [9] is T4, mTAAR7f (Mus musculus, UniProt Q5QD08).
T4 sequence (Q5QD08 1-358): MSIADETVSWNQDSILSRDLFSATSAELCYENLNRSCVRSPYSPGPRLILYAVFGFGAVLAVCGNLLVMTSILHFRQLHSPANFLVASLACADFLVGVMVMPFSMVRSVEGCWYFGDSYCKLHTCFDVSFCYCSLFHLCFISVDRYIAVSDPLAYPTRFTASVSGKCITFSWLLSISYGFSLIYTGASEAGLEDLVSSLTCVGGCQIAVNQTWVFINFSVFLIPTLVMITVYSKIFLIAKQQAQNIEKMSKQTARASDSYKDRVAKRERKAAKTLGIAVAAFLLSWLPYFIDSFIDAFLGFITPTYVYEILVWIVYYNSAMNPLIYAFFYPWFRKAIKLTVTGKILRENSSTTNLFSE
The experiment is described as follows: cAMP-dependent CRE-SEAP reporter gene assay in transfected HEK293 cells, mTAAR7f. Type of experiment: cell-based. The note with it: ligand 10 μM. In outline: as §1

The target in experiment [10] is T5, rTAAR7d (Rattus norvegicus, UniProt Q923X5).
T5 sequence (Q923X5 1-358): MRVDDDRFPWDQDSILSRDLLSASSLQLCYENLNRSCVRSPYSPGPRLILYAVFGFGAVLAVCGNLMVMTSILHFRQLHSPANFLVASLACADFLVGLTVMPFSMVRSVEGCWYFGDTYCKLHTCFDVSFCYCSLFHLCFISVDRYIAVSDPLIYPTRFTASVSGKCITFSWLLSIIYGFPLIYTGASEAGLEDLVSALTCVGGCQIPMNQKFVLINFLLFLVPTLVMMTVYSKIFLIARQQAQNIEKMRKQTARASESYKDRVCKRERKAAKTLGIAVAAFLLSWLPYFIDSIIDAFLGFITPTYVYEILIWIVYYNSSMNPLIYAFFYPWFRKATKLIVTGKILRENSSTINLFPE
The experiment is described as follows: cAMP-dependent CRE-SEAP reporter gene assay in transfected HEK293 cells, rTAAR7d. The class given is cell-based. The note with it: ligand 10 μM. In outline:
as §1

Experiment [11] deals with T6, rTAAR7b (Rattus norvegicus, UniProt Q923X8).
T6 sequence (Q923X8 1-358): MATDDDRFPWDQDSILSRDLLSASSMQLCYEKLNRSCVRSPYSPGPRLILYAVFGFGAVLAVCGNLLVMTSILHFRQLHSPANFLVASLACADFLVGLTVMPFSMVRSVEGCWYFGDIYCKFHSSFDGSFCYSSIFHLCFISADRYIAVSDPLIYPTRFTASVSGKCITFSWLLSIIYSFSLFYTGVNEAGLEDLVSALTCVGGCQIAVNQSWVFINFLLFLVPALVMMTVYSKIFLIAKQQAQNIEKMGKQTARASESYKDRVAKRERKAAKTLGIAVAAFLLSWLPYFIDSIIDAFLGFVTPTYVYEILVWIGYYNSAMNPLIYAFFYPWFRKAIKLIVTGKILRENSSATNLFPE
As to the kind of experiment: cAMP-dependent CRE-SEAP reporter gene assay in transfected HEK293 cells, rTAAR7b. The class given is cell-based. The note with it: ligand 10 μM. In outline:
as §1

As for `NCCc1ccccc1` [ligand 3, 2-phenylethylamine], the “behavioral effect of odor on rodents” value in [1] was “repels rodents”. Further, the TAAR4 agonist result in experiment [2] is recorded as “agonist”.

With `CN(C)C` [ligand 4, trimethylamine], the TAAR5 agonist result in experiment [3] is “agonist”.

Turning to `CN(C)CCc1ccccc1` [ligand 6, N,N-dimethyl-2-phenylethylamine], the “activation of mTAAR7e (reporter response)” value in experiment [4] is recorded as “respond; also recorded: activated”. Further, the “decreased affinity of mTAAR7e-YC” value in [5] was > 1,000 fold. In experiment [6], the “activation of rTAAR7h (reporter response)” value was “respond; also recorded: activated”. The “increases in affinity of mTAAR7f-SS” value in experiment [7] is listed as > 1,000 fold.

Consider `COc1ccc2[nH]cc(CCN(C)C)c2c1` [ligand 7, 5-methoxy-N,N-dimethyltryptamine], for which the “decreased affinity of mTAAR7e-YC” value in experiment [5] is given as > 1,000 fold. The “increases in affinity of mTAAR7f-SS” value in [7] is > 1,000 fold.

In the case of `CN(C)C1CCCCC1` [ligand 10, N,N-dimethylcyclohexylamine], the “enhanced affinity of mTAAR7e-YC” value in experiment [5] (increase) was > 1,000 fold. Further, the “activation of mTAAR7b (reporter response)” value in [8] is “respond; also recorded: activated”. Also, the “activation of mTAAR7f (reporter response)” value in experiment [9] is “respond; also recorded: activated”. In addition, the “activation of rTAAR7d (reporter response)” value in [10] is recorded as “respond; also recorded: activated”. In addition, the “activation of rTAAR7b (reporter response)” value in experiment [11] is recorded as “respond; also recorded: activated”.
